Assay results taken from ChEMBL document CHEMBL1134357, “Heterobifunctional ligands: practical chemoenzymatic synthesis of a cell adhesive glycopeptide that interacts with both selectins and integrins” (J Med Chem, 2001).

Tests used:
[1] = Association constant of compound against selectin L was determined
Outline: (§1)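 SPR (IAsys): recombinant soluble human E-, P- or L-selectin is coupled to a BS3-activated aminosilane cuvette and the surface blocked with BSA. Binding is run in 10 mM PBS, 1 mM CaCl2, pH 7.2, at 25 °C. Ligand solution (0.01 mL into 0.2 mL total) is monitored for 20 min, and kinetic and equilibrium constants are derived from the binding curves.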

[2] = Association constant of compound against selectin P was determined; outline: as §1
[3] = Association constant of compound against selectin E was determined; outline: as §1
[4] = Dissociation constant of compound against selectin E was determined; outline: as §1
[5] = Dissociation constant of compound against selectin L was determined; outline: as §1
[6] = Dissociation constant of compound against selectin P was determined; outline: as §1
[7] = biological target: T1, E-selectin (Homo sapiens) (UniProt P16581); assay: Binding affinity of compound against selectin E was determined; outline: as §1
T1 sequence (whole entry): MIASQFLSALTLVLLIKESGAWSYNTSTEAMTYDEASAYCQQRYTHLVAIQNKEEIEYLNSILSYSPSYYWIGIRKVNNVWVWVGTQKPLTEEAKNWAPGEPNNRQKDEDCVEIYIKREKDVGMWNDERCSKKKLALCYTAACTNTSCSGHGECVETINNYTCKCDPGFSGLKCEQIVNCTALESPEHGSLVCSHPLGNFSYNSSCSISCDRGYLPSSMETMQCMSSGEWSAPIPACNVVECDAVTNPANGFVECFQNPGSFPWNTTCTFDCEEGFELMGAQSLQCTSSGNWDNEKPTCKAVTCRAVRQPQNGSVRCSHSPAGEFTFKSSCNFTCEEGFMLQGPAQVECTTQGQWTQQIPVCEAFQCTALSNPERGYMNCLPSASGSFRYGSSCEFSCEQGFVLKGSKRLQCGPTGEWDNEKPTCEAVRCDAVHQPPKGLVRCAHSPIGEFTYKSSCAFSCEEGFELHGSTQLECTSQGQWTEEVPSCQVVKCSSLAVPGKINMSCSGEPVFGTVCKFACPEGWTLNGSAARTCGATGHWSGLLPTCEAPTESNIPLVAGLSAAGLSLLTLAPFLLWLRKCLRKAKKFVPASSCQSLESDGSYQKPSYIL

[8] = biological target: T2, P-selectin (Homo sapiens) (UniProt P16109); assay: Binding affinity of compound against selectin P was determined; outline: as §1
T2 sequence (whole entry): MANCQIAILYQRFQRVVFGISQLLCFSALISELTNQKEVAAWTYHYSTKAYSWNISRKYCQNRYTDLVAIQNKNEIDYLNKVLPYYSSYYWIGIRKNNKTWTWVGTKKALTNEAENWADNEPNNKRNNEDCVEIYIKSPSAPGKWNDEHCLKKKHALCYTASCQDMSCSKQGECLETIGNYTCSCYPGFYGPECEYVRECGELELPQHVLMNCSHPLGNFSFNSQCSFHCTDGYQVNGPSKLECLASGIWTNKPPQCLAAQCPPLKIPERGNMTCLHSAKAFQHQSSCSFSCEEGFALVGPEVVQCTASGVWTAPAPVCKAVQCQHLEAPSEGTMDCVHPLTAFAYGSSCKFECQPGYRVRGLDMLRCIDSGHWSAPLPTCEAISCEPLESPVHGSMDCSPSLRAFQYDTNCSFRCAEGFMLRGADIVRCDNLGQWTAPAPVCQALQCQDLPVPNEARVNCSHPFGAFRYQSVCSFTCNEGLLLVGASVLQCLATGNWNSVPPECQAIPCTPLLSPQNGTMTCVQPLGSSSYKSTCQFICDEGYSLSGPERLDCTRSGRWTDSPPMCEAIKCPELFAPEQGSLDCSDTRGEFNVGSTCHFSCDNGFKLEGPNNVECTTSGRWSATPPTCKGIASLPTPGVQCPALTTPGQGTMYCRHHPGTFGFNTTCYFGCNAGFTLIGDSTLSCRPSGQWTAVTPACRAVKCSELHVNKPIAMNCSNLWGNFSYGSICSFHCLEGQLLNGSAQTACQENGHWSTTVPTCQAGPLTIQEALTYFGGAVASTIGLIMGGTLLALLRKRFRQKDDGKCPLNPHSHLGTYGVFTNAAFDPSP

[9] = biological target: T3, L-selectin (Homo sapiens) (UniProt P14151); assay: Binding affinity of compound against selectin L was determined; outline: as §1
T3 sequence (whole entry): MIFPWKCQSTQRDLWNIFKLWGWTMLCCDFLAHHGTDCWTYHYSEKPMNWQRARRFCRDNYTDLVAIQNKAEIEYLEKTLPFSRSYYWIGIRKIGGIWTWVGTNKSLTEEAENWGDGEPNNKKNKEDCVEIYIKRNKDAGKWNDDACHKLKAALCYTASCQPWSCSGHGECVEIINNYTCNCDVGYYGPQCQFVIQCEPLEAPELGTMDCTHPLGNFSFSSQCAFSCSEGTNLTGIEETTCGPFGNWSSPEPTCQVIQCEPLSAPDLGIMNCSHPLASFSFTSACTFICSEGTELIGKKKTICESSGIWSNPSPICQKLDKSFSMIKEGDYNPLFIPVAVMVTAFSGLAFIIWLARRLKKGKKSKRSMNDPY

| K ass [1] [M⁻¹ s⁻¹] | K ass [2] [M⁻¹ s⁻¹] | K ass [3] [M⁻¹ s⁻¹] | K diss [4] [s⁻¹] | K diss [5] [s⁻¹] | K diss [6] [s⁻¹] | Ka [7] [M⁻¹] | Ka [8] [M⁻¹] | Ka [9] [M⁻¹] | SMILES |
| --- | --- | --- | --- | --- | --- | --- | --- | --- | --- |
| 4.1 | 89.1 | 4 | – | – | – | – | – | – | NC(N)=NCCC[C@H](N)C(=O)NCC(=O)N[C@@H](CC(=O)O)C(=O)N[C@@H](CO)C(=O)O |
| – | – | – | 0.00066 | 0.00077 | 0.00092 | 6100 | 97000 | 5400 | N=C(N)NCCC[C@H](N)C(=O)NCC(=O)N[C@@H](CC(=O)O)C(=O)N[C@@H](CO)C(=O)O |
| 312.7 | 229.6 | 21.1 | 0.0017 | 0.36 | 0.00026 | 12000 | 880000 | 870 | CC(=O)N[C@H]1[C@H]([C@H](O)[C@H](O)CO)O[C@@](O[C@H]2[C@@H](O)[C@@H](CO)O[C@@H](O[C@@H]([C@H](O[C@@H]3O[C@@H](C)[C@@H](O)[C@@H](O)[C@@H]3O)[C@H](C=O)NC(C)=O)[C@H](O)CO)[C@@H]2O)(C(=O)O)C[C@@H]1O [SIALYL LEWIS X] |
